What was measured:
[1] = molecular target: T1, Tyrosine-protein kinase SYK (Homo sapiens, UniProt P43405); assay: Inhibition of N-terminal 6His-tagged full length human recombinant SYK expressed in baculovirus using Biotin-AAAEEIYGEI as substrate after 60 mins by TR-FRET assay
[2] = molecular target: T1, Tyrosine-protein kinase SYK; assay: Inhibition of SYK in human B cells assessed as suppression of anti-IgM-induced CD69 surface expression preincubated for 30 mins followed by anti-IgM addition measured after 3.5 hrs by flow cytometric analysis; format: cell-based
[3] = molecular target: Voltage-gated inwardly rectifying potassium channel KCNH2 (Homo sapiens, UniProt Q12809); assay: Inhibition of human ERG expressed in CHOK1 cell membranes after 2 hrs by cy3b-dofetilide-based fluorescence polarization assay
albumin = albumin (Homo sapiens, UniProt P02768); assay: Binding affinity to human serum albumin by HPLC analysis; format: ADME; conditions: read-out: PB (converted)
Aurora kinase B = Aurora kinase B (Homo sapiens, UniProt Q96GD4); assay: Inhibition of N-terminal-6His-tagged full length human Aurora B expressed in baculovirus using 5FAM-PKA-tide as substrate after 120 mins by fluorescence polarization assay
[4] = Cmax in rat at 3 mg/kg, po; format: ADME, organism-based; design: dose 3 mg/kg, route oral; conditions: in vivo
[5] = AUC in rat at 3 mg/kg, po; format: ADME, organism-based; conditions: in vivo
[6] = Dissociation constant, pKa of the compound; format: physicochemical
[7] = molecular target: Leucine-rich repeat serine/threonine-protein kinase 2 (Homo sapiens, UniProt Q5S007); assay: Inhibition of LRRK2 (unknown origin)
[8] = molecular target: Tyrosine-protein kinase JAK1 (Homo sapiens, UniProt P23458); assay: Inhibition of JAK1 (unknown origin)
Rattus norvegicus [9] = assay: (§1) In vivo inhibition of SYK-stimulated Fc-gamma receptor mediated immune complex activation in po dosed CD rat assessed as reduction in cutaneous reverse passive Arthus reaction preincubated for 1 hr followed by ovalbumin challenge with Evans blue dye measured after 4 hrs by spectrophotometric analysis; format: functional, organism-based
Summary of the method: (§2)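 Male CD rats (175–200 g, 8 per group, observer blind) got an oral suspension in 1% methylcellulose 1 h before challenge, with blood sampled for exposure. Challenge was iv 1% ovalbumin in saline (10 mg/kg) with 1% Evans blue. Ten min later, under isoflurane, rabbit anti-OVA IgG went intradermally at three left sites, control rabbit IgG on the right. At 4 h, 12 mm skin punches went into formamide, 16 h at 80 °C.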

Rattus norvegicus [10] = assay: as §1, with “in” for “in po dosed”, “reaction at 10 mg/kg, po” for “reaction”; format: functional; summary of the method: as §2
Rattus norvegicus [11] = assay: as §1, with “in” for “in po dosed”, “reaction at 30 mg/kg, po” for “reaction”; format: functional; summary of the method: as §2
[12] = Genotoxicity in Salmonella typhimurium TA1537 at 5000 ug/plate in presence of metabolic activation by Ames test; format: toxicity; conditions: salmonella enterica subsp. enterica serovar typhimurium
[13] = Half life in rat at 3 mg/kg, po or 1 mg/kg, iv; format: ADME, organism-based; conditions: in vivo
Summary of the method: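 Screening PK in rats: oral dosing at 3 mg/kg (n = 3) and intravenous dosing at 1 mg/kg (n = 1). Blood clearance, volume of distribution at steady state, half-life and oral bioavailability were derived from these profiles.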

[14] = molecular target: Tyrosine-protein kinase BTK (Homo sapiens, UniProt Q06187); assay: Inhibition of BTK (unknown origin)
[15] = Genotoxicity in Salmonella typhimurium TA1537 at 5000 ug/plate in absence of metabolic activation by Ames test; format: toxicity; conditions: salmonella enterica subsp. enterica serovar typhimurium
[16] = Lipophilicity, log D of the compound by chromatographic method; format: physicochemical
[17] = molecular target: Vascular endothelial growth factor receptor 2 (Homo sapiens, UniProt P35968); assay: Inhibition of KDR (unknown origin)

Voltage-gated inwardly rectifying potassium channel KCNH2, sequence (Q12809 whole entry): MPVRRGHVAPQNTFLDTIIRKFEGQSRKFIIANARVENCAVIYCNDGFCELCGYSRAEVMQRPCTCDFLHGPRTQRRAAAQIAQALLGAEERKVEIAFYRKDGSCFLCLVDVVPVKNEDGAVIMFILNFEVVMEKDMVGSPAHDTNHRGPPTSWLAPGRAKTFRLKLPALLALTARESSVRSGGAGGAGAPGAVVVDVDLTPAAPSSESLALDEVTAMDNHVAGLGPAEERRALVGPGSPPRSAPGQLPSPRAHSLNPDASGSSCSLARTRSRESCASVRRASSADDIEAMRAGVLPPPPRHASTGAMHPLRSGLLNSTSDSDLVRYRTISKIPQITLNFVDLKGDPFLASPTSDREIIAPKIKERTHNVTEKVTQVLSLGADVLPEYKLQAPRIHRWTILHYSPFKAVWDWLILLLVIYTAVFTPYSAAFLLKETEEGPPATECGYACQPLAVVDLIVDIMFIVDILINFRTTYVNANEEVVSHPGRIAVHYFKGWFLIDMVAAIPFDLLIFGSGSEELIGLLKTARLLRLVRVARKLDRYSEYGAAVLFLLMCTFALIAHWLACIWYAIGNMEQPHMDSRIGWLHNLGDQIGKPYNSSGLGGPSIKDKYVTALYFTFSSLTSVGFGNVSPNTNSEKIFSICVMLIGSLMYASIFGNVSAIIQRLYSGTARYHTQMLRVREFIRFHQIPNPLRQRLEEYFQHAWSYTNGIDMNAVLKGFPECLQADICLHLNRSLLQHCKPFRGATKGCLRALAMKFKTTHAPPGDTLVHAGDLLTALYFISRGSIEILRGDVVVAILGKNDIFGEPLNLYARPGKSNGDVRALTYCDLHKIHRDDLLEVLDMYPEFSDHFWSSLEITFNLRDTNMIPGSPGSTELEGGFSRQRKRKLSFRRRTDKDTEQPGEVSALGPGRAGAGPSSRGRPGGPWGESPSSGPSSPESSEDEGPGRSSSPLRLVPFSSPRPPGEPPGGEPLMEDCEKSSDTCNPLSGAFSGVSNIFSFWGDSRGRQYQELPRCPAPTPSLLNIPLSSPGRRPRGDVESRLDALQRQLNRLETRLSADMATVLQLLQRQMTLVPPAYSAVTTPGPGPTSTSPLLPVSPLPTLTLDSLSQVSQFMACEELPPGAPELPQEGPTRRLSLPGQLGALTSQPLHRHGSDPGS
albumin, sequence (P02768 whole entry): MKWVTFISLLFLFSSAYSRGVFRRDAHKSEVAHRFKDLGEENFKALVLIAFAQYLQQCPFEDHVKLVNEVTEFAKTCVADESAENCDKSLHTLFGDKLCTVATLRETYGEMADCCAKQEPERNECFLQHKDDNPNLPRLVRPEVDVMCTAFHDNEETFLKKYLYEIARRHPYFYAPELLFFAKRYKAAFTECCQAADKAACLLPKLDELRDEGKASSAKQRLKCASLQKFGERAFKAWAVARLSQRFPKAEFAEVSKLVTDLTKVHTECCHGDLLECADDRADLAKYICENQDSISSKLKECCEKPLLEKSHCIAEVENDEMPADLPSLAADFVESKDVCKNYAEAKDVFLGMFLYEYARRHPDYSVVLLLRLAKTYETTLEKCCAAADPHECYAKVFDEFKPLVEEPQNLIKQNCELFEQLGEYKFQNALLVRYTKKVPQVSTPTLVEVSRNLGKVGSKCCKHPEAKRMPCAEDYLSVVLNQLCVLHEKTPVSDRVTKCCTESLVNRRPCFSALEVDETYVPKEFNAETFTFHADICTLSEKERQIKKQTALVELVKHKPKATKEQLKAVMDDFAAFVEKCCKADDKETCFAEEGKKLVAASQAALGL
Aurora kinase B, sequence (Q96GD4 whole entry): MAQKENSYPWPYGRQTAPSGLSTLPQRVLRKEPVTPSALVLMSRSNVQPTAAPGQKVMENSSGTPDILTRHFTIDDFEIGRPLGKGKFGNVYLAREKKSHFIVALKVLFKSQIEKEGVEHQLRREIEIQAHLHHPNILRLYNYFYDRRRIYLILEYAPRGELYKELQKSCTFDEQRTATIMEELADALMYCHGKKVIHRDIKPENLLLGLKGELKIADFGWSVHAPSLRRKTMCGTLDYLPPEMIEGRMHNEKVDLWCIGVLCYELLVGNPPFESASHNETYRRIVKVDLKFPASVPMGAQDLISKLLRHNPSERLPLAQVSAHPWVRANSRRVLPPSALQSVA
Tyrosine-protein kinase JAK1, sequence (P23458 whole entry): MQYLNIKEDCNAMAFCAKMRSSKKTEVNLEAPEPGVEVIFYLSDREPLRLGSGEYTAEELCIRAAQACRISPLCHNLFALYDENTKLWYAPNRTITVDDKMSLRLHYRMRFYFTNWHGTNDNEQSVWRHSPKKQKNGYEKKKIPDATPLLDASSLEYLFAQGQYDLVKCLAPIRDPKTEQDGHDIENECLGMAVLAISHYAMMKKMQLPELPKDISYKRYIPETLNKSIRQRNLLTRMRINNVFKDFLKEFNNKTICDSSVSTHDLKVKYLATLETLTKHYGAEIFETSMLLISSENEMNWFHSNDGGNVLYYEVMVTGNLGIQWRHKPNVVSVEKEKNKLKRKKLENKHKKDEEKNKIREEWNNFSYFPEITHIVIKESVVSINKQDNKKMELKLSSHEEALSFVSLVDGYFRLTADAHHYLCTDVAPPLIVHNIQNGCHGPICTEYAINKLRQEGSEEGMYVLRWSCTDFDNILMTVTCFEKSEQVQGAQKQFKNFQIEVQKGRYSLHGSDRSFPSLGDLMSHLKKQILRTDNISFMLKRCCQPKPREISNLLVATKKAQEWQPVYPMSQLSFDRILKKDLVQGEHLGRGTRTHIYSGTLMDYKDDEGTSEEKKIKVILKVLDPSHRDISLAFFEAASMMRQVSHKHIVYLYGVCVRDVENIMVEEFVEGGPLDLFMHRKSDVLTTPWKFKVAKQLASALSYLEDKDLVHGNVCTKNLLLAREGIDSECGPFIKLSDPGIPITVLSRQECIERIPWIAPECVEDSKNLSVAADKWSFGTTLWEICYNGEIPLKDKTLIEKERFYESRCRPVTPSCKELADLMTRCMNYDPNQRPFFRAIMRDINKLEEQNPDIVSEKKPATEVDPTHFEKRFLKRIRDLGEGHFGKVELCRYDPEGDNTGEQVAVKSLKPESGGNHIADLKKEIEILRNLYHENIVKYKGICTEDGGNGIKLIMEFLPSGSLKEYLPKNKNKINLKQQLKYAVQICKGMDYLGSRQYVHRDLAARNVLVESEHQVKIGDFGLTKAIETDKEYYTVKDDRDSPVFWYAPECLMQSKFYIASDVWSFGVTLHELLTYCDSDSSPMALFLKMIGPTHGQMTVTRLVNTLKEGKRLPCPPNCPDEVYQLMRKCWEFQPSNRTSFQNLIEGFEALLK
Tyrosine-protein kinase BTK, sequence (Q06187 whole entry): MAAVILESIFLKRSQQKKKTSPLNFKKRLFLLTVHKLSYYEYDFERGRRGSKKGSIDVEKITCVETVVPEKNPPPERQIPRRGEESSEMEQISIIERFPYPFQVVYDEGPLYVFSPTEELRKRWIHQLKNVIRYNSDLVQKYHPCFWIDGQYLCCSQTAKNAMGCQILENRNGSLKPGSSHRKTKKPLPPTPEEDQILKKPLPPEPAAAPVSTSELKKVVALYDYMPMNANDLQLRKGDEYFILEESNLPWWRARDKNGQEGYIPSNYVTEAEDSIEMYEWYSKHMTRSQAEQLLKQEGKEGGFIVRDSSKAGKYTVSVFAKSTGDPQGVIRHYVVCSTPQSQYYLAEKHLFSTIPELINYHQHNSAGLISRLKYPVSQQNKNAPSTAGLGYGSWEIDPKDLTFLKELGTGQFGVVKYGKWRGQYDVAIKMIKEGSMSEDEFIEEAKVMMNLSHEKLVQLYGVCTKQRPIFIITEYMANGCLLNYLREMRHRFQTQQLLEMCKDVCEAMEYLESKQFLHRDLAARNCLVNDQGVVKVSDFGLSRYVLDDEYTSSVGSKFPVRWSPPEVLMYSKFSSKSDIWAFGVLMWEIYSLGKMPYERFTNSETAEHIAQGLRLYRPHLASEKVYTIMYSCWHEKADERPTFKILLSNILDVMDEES

Compound | IC50 [1] | IC50 [2] | IC50 [3] | fraction unbound (albumin) | further results
Cn1cc(-c2cc3nccnc3c(NC[C@@H]3CNCCC3(F)F)n2)cn1 | 3.98 nM | 79.4 nM | 25100 nM |  | 
Cc1ccc(-c2cc3ncn(C)c(=O)c3c(NC[C@H]3CCCNC3)n2)cc1 | 79.4 nM | 1260 nM | 25100 nM | 0.1 | 
CN(C)c1ccc(-c2cc3nccnc3c(NC[C@H]3CCCNC3)n2)cn1 | 15.8 nM | 316 nM |  | 0.08 | 
CN(C)c1ccc(-c2cc3ncccc3c(NC[C@H]3CCCNC3)n2)cn1 | 7.94 nM | 794 nM | > 50100 nM | 0.06 | 
Cn1cc(-c2cc3nccnc3c(OCC3CNCC(F)(F)C3)n2)cn1 (racemic) | 158 nM | 631 nM | > 50100 nM |  | IC50 (Aurora kinase B): 63.1 nM; Cmax [4]: 148 ng/mL; AUC [5]: 296 ng·h/mL; pKa [6]: 7
CN(C)c1ccc(-c2cc3nccnc3c(NC[C@@H]3CNCCO3)n2)cn1 | 25.1 nM | 316 nM | > 50100 nM | 0.12 | 
CN(C)c1ccc(-c2cc3nccnc3c(NC[C@@H]3CNCCC3(F)F)n2)cn1 | 2.51 nM | 158 nM |  | 0.05 | 
Cn1cc(-c2cc3nccnc3c(NC[C@H]3CCCNC3)n2)cn1 | 31.6 nM | 126 nM | > 50100 nM | 0.25 | 
c1cnc2c(NC[C@H]3CCCNC3)nc(N3CCNCC3)cc2n1 | > 25100 nM |  | > 50100 nM | 0.3 | 
c1cnc2c(NC[C@H]3CCCNC3)nc(-c3cn[nH]c3)cc2n1 | 50.1 nM | 316 nM | > 50100 nM | 0.24 | 
Cn1cc(-c2cc3nccnc3c(OCC3CNCCC3(F)F)n2)cn1 (racemic) |  |  |  |  | Cmax [4]: 28 ng/mL; AUC [5]: 99 ng·h/mL; pKa [6]: 7.7
Cc1ccc(-c2cc3nc[nH]c(=O)c3c(NC[C@H]3CCCNC3)n2)cc1 | 158 nM | 3980 nM | 7940 nM | 0.09 | 
Cn1cc(-c2cc3nccnc3c(NCC3CNCC(F)(F)C3)n2)cn1 (racemic) | 316 nM | 2000 nM | > 50100 nM |  | IC50 (Aurora kinase B): 501 nM; Cmax [4]: 96 ng/mL; AUC [5]: 216 ng·h/mL; pKa [6]: 6.9
Cn1cc(-c2cc3nccnc3c(NC[C@@H]3CNCCO3)n2)cn1 | 63.1 nM | 158 nM | > 50100 nM |  | IC50 [7]: 251 nM; IC50 [8]: 501 nM; inhibition (Rattus norvegicus [9]): Dose-dependent effect; inhibition in vivo at 10 mg/kg (Rattus norvegicus [10]): 45%; inhibition in vivo at 30 mg/kg (Rattus norvegicus [11]): 85%; Activity [12]: Non-Toxic; half-life [13]: 1.7 h; IC50 [14]: 251 nM; Activity [15]: Non-Toxic
Cc1ccc(-c2cc3nccnc3c(NC[C@H]3CCCNC3)n2)s1 | 20 nM | 1000 nM | 5010 nM | 0.08 | 
c1cnc2c(NC[C@H]3CCCNC3)nc(-c3cc[nH]n3)cc2n1 |  |  | > 50100 nM | 0.21 | 
CN(C)c1ccc(-c2cc3nccnc3c(NC[C@@H]3CNCCN3C)n2)cn1 | 50.1 nM |  | > 50100 nM | 0.09 | 
O=C1CN(c2cc3nccnc3c(NC[C@H]3CCCNC3)n2)CCN1 | 6310 nM |  |  | 0.41 | IC50 (Aurora kinase B): 7940 nM; chromatographic logD [16]: 0.6
Cc1ccc(-c2cc3nccnc3c(NC[C@H]3CCCNC3)n2)o1 |  | 794 nM | 20000 nM |  | 

Compound | IC50 [1] | IC50 [2] | IC50 [3] | fraction unbound (albumin) | further results
CN(C)c1ccc(-c2cc3nccnc3c(NC[C@H]3CNCCO3)n2)cn1 | 200 nM | 1580 nM | > 50100 nM | 0.11 | 
CN1CCNC[C@H]1CNc1nc(-c2cnn(C)c2)cc2nccnc12 | 100 nM | 200 nM | > 50100 nM |  | 
Cc1ccc(-c2cc3ncncc3c(NC[C@H]3CCCNC3)n2)cc1 | 200 nM | 3980 nM | 10000 nM | 0.09 | 
CN(C)c1ccc(-c2cc3nccnc3c(NCCC(N)=O)n2)cn1 | 158 nM | 3980 nM | > 50100 nM | 0.04 | 
CN(C)c1ccc(-c2cc3nccnc3c(OC[C@@H]3CCCNC3)n2)cn1 | 25.1 nM | 501 nM | 12600 nM | 0.09 | 
CN(C)c1ccc(-c2cc3nccnc3c(CCC3CCCNC3)n2)cn1 (racemic) | 251 nM | 1000 nM |  | 0.09 | chromatographic logD [16]: 2.4
CN1CCNC[C@H]1COc1nc(-c2cnn(C)c2)cc2nccnc12 |  | 100 nM | > 50100 nM |  | 
CN(C)c1ccc(-c2cc3nccnc3c(OC[C@H]3CCCNC3)n2)cn1 | 3.98 nM | 126 nM | 10000 nM | 0.1 | 
CN(C)c1ccc(-c2cc3nccnc3c(NC[C@H]3CNCCN3C)n2)cn1 | 79.4 nM | 251 nM | 15800 nM | 0.07 | 
Cc1ccc(-c2cc3ncccc3c(NC[C@H]3CCCNC3)n2)cc1 | 20 nM | 794 nM |  | 0.05 | 
Cc1ccc(-c2cc3nccnc3c(NC[C@H]3CCCNC3)n2)cc1 | 25.1 nM | 794 nM |  | 0.09 | 
CN(C)c1ccc(-c2cc(NC[C@H]3CCCNC3)c3cccnc3c2)cn1 | 6.31 nM | 501 nM |  | 0.05 | 
CN(C)c1ccc(-c2cc3nccnc3c(NCCCCN)n2)cn1 |  |  | 39800 nM | 0.11 | 
CN(C)c1ccc(-c2cc3nccnc3c(NCC(F)(F)F)n2)cn1 | 126 nM | > 10000 nM | > 50100 nM | 0.04 | IC50 (Aurora kinase B): 50.1 nM; chromatographic logD [16]: 5.7
Cn1cc(-c2cc3nccnc3c(OC[C@H]3CCCNC3)n2)cn1 | 39.8 nM | 200 nM | > 50100 nM | 0.22 | 
CN(C)c1ccc(-c2cc3nccnc3c(NCC3CNCC(F)(F)C3)n2)cn1 (racemic) | 100 nM | 1580 nM | > 50100 nM | 0.07 | IC50 (Aurora kinase B): 501 nM; chromatographic logD [16]: 4.2
CN(C)c1ccc(-c2cc3nccnc3c(NCCCCO)n2)cn1 | 200 nM | > 10000 nM | 31600 nM | 0.08 | 
CN(C)c1ccc(-c2cc3nccnc3c(NC[C@H]3CNCCC3(F)F)n2)cn1 | 31.6 nM | 1580 nM | 20000 nM | 0.05 | 
Cc1ccc(-c2cc3nccnc3c(NCCCCN)n2)cc1 |  |  | 15800 nM |  | IC50 [17]: 1580 nM; IC50 [8]: 2000 nM
